The record followed here is ChEMBL document CHEMBL4393676, “Design, Synthesis, and Preclinical Characterization of Selective Factor D Inhibitors Targeting the Alternative Complement Pathway” (J Med Chem, 2019).

In brackets after ≈: the same amount, converted by molar mass.

The nature of data set [1]: Clearance in C57BL/6 mouse at 1 mg/kg, iv or 10 mg/kg, po administered via gavage by HPLC-MS/MS analysis. The class given is ADME, organism-based. As to conditions: in vivo.
The next data set has as its target Coagulation factor XI (Homo sapiens, UniProt P03951). The data set can be described thus: Inhibition of F11a (unknown origin).
Data set [2] in a line: Solubility of the compound at pH 6.8. The class given is physicochemical. The note with it: buffer.
The nature of data set [3]: Oral bioavailability in C57BL/6 mouse 10 mg/kg by HPLC-MS/MS analysis. The class given is ADME, organism-based. The note with it: in vivo; for bioavailability: C57BL/6, mouse.
A further data set deals with Tryptase beta-2 (Homo sapiens, UniProt P20231). The data set can be described thus: Inhibition of tryptase-beta2 (unknown origin).
Data set [4] is described as follows: Volume of distribution at steady state in C57BL/6 mouse at 1 mg/kg, iv or 10 mg/kg, po administered via gavage by HPLC-MS/MS analysis. The class given is ADME, organism-based. As to conditions: in vivo, read-out: Vdss.
Data set [5] can be described thus: AUC (0 to 7 hrs) in C57BL/6 mouse at 1 mg/kg, iv by HPLC-MS/MS analysis. As to conditions: in vivo; for AUC(0-t) at 7 h: C57BL/6, mouse. The arrangement: dose 1 mg/kg, time < 7 hr, route intravenous. In kind it is ADME, organism-based.
A short description of data set [6]: Cmax in C57BL/6 mouse at 10 mg/kg, po administered via gavage by HPLC-MS/MS analysis. In kind it is ADME, organism-based. As to conditions: in vivo. Also on record: dose 10 mg/kg, route oral.
Data set [7] is described as follows: Elimination half life in C57BL/6 mouse at 1 mg/kg, iv by HPLC-MS/MS analysis. The class given is ADME, organism-based. As to conditions: in vivo, read-out: beta t1/2 (converted).
A short description of data set [8]: AUC (0 to 7 hrs) in C57BL/6 mouse at 10 mg/kg, po administered via gavage by HPLC-MS/MS analysis. In kind it is ADME, organism-based. Also on record: time < 7 hr, dose 10 mg/kg, route oral. The note with it: in vivo; for AUC(0-t) at 7 h: C57BL/6, mouse.
Data set [9] concerns Mus musculus. In words: Suppression of LPS-induced alternative complementation pathway in human FD knock-in C57BL/6 mouse assessed as reduction in plasma Ba level treated via oral gavage […] prior to LPS stimulation and measured up to 24 hrs post-dose. In kind it is functional, organism-based.
The nature of data set [10]: Half life in Beagle dog at 1 mg/kg, iv or 10 mg/kg, po administered via gavage by HPLC-MS/MS analysis. In kind it is ADME, organism-based, Canis lupus familiaris. The note with it: in vivo. A digest of the protocol:
(§1)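 Beagle dogs, n=3 per route: IV 1 mg/kg in 2% 1N HCl, 20% PEG 300, 50% of 20% solutol in PBS; PO gavage 10 mg/kg as solution in 20% PEG 300, 10% solutol HS15, 70% citrate buffer pH 3. Blood at 5 min (IV), 15 min, 0.5, 1, 2, 4, 7, 24 h; HPLC-MS/MS (ESI positive); non-compartmental analysis; mean ± SD.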

Data set [11] in a line: AUClast in Beagle dog at 10 mg/kg, po administered via gavage by HPLC-MS/MS analysis. The arrangement: dose 10 mg/kg, time 0 - last, route oral. The note with it: in vivo. The class given is ADME, organism-based, Canis lupus familiaris. The procedure, abridged: as §1
A short description of data set [12]: Drug level in Brown Norway rat posterior eye cup at 10 mg/kg, po administered via gavage measured at 24 hrs post dose by HPLC-MS/MS analysis. In kind it is ADME, organism-based. The note with it: read-out: Drug uptake. A digest of the protocol:
(§2)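 Three-month-old Brown Norway rats given single 10 mg/kg oral gavage, suspension in 0.5% HPMC/0.1% Tween 80. Plasma and both eyes' retina and posterior eye cup (RPE/choroid plus posterior sclera) taken from 2 rats per time at 0.25, 0.5, 1, 3, 6, 24 h; tissues homogenized in PBS with 10% acetonitrile, supernatants by HPLC-MS/MS. AUC dose normalized.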

Data set [13] in a line: Tmax in Beagle dog at 10 mg/kg, po administered via gavage by HPLC-MS/MS analysis. In kind it is ADME, organism-based, Canis lupus familiaris. The note with it: in vivo. A digest of the protocol:
as §1

Data set [14] is described as follows: Dose normalized AUC in Brown Norway rat retina at 10 mg/kg, po administered via gavage by HPLC-MS/MS analysis. In kind it is ADME, organism-based. As to conditions: in vivo. A digest of the protocol:
as §2

The nature of data set [15]: Dose normalized AUC in Brown Norway rat plasma at 10 mg/kg, po administered via gavage by HPLC-MS/MS analysis. The class given is ADME, organism-based. The note with it: in vivo. The procedure, abridged:
as §2

Data set [16] can be described thus: Time at which posterior eye cup concentration stays above in vitro IC50 for inhibition of FD-mediated alternative complementation pathway in 50% human whole blood in Brown Norway rat at 10 mg/kg, po. The class given is organism-based. The note with it: in vivo. A digest of the protocol: as §2
Data set [17] in a line: Plasma concentration in Brown Norway rat at 10 mg/kg, po administered via gavage measured at 24 hrs post dose by HPLC-MS/MS analysis. In kind it is ADME, organism-based. A digest of the protocol:
as §2

The nature of data set [18]: Volume of distribution at steady state in Beagle dog at 1 mg/kg, iv or 10 mg/kg, po administered via gavage by HPLC-MS/MS analysis. The class given is ADME, organism-based, Canis lupus familiaris. As to conditions: in vivo, read-out: Vdss. A digest of the protocol:
as §1

Data set [19] in a line: Dose normalized AUC in Brown Norway rat posterior eye cup at 10 mg/kg, po administered via gavage by HPLC-MS/MS analysis. The class given is ADME, organism-based. As to conditions: in vivo. The procedure, abridged:
as §2

Data set [20] is described as follows: Oral bioavailability in Beagle dog at 10 mg/kg administered via gavage by HPLC-MS/MS analysis. The class given is ADME, organism-based, Canis lupus familiaris. The note with it: in vivo. A digest of the protocol: as §1
Data set [21] in a line: Cmax in Beagle dog at 10 mg/kg, po administered via gavage by HPLC-MS/MS analysis. The arrangement: dose 10 mg/kg, route oral. As to conditions: in vivo. The class given is ADME, organism-based, Canis lupus familiaris. A digest of the protocol:
as §1

Data set [22] has as its system Mus musculus. In words: Suppression of intravitreal injection-activated alternative complementation pathway in human FD knock-in C57BL/6 mouse model of local ocular injury assessed as reduction in ocular Ba level treated via oral gavage 2 hrs prior to intravitreal injection and measured after 4 hrs by Western blot analysis. The class given is functional, organism-based. The procedure, abridged:
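Human FD knock-in mice dosed by oral gavage (3 or 10 mg/kg) at time 0; 2 h later anesthetized and injected intravitreally with 1 µL sterile PBS. Eyes taken 4 h after injection; lysates analysed for Ba by Western blot, relative to vehicle, mean ± SEM.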
In general terms: In western blotting, separated proteins are transferred to a membrane and probed.

A short description of data set [23]: Drug level in Brown Norway rat retina at 10 mg/kg, po administered via gavage measured at 24 hrs post dose by HPLC-MS/MS analysis. In kind it is ADME, organism-based. As to conditions: in vivo, BLD = below limit of detection. The procedure, abridged:
as §2

A short description of data set [24]: Clearance in Beagle dog at 1 mg/kg, iv or 10 mg/kg, po administered via gavage by HPLC-MS/MS analysis. The class given is ADME, organism-based, Canis lupus familiaris. As to conditions: in vivo. A digest of the protocol: as §1

`NCc1cccc(-c2cccc(C(=O)Nc3ccccc3CC(=O)O)c2)c1` had a clearance in data set [1] of 22 mL/min/kg. Besides, the IC50 against Coagulation factor XI was 2800 nM; at Tryptase beta-2, 2300 nM. In data set [2], this molecule returned a solubility of 220 µM (≈ 79.3 µg/mL). In addition, the bioavailability in [3] was determined as 10%.
Take `N[C@H](CCO)c1cccc(-c2cccc(COc3ccccc3CC(=O)O)c2)c1`: the clearance in data set [1] was determined as 8.7 mL/min/kg. Moreover, in [4], the Vd amounted to 0.3 L/kg. In addition, the AUC(0-t) at 7 h came out at 4.97 µM·h in data set [5] and 19.5 µM·h in data set [8]. In data set [6], this molecule yielded a Cmax of 10.7 µM. Besides, the bioavailability in data set [3] was found to be 39%. Further, the half-life in data set [7] was 1.3 h.
For the molecule `N[C@H](CO)c1cccc(-c2cccc(COc3ccccc3CC(=O)O)c2)c1`, the clearance in [1] turned out to be 2.6 mL/min/kg; in data set [24], 3.8 mL/min/kg. Also, the Vd in data set [4] was determined as 0.3 L/kg; in data set [18], 0.8 L/kg. For the same molecule, the Activity result in the data set on Mus musculus [9] and with Mus musculus [22] was “Dose-dependent effect” in each case. Also, the half-life is 3.8 h in data set [10] and 1.6 h in [7]. Further, in data set [11], the AUC(0-t) is 85 µM·h. The AUC(0-t) at 7 h in [5] worked out at 16.1 µM·h; in data set [8], 125 µM·h. Also, the results for the concentration at 24 h in [12] and in [17] were 0.29 µM and 0.034 µM, respectively. Besides, the time to peak (Tmax) in data set [13] was determined as 0.8 h. The AUC/dose is 8 nM·h in data set [14], 2300 nM·h in data set [15] and 1160 nM·h in data set [19]. For the same molecule, the Cmax was determined as 31 µM in data set [6] and 16.5 µM in data set [21]. The same molecule displayed a Time in data set [16] greater than 24 h. The bioavailability in data set [3] amounted to 83%; in data set [20], 70%. In [23], the Drug uptake entry is given as “Bld”.
Take `N[C@H](CO)c1cccc(-c2cc(Br)cc(COc3ccccc3CC(=O)O)c2)c1`: in [1], the clearance is 0.7 mL/min/kg. For the same molecule, the Vd in data set [4] turned out to be 0.1 L/kg. In addition, the AUC came out at 48.7 µM·h in [5] (mouse, 7 h) and 11.6 µM·h in data set [8] (mouse, 7 h). This molecule also showed a Cmax in data set [6] of 26 µM. The same molecule registered a F in data set [3] (mouse) of 25%. In addition, in data set [7], the half-life is 2.5 h.
As to `NCc1cccc(-c2cccc(COc3ccccc3CC(=O)O)c2)c1`, in data set [1], the clearance worked out at 14 mL/min/kg. For the same molecule, the bioavailability in data set [3] was 100%.

As usually defined, the IC50 is the concentration that inhibits the measured activity by half. Higher therefore signals weaker potency. By solubility is commonly meant the concentration that dissolves in the medium under given conditions. A word on the bioavailability: it is the share of a dose that reaches the circulation, judged against a reference dose that is usually intravenous. The AUC(0-t) is exposure summed from dosing to a finite time, without extrapolation to infinity. A low value points to less exposure. As usually defined, the Cmax is the maximum level reached in the sampled fluid or tissue. In general, Tmax refers to the time from dosing to the highest level. One may read the AUC as the area under the concentration-time curve, a measure of exposure.
